ChEMBL document CHEMBL3244279, “Synthesis and pharmacological evaluation of a clofibrate-related tricyclic spirolactone, 5-chloro-4',5-dihydrospiro[benzofuran-2(3H),3'(2'H)-furan]-2'-one” (J Med Chem, 1978)
Calls of active or inactive are those of the source. The rule behind the calls is not given here.

How the values were obtained:
Rattus norvegicus [1] = test: Modulation of HMG-CoA reductase activity in sucrose-fed Sprague-Dawley rat liver assessed as mevalonic acid formation using DL-3-hydroxy-3-methylglutaryl-3-14C-CoA as substrate at 0.4 mmol/kg, po bid for 7 days (reference value: 8.27 to 8.3 nmol/mg/hr); format: functional
Rattus norvegicus [2] = test: Modulation of triglyceride level in sucrose-fed Sprague-Dawley rat liver at 0.4 mmol/kg, po bid for 7 days (reference value: 7.26 to 8.29 mg/g); format: functional
Rattus norvegicus [3] = test: Modulation of cytochrome-P450 activity in sucrose-fed Sprague-Dawley rat liver microsomes at 0.4 mmol/kg, po bid for 7 days measured per mg of protein (reference value: 0.477 to 0.593 nmol); format: functional
Procedure, shortened: (§1)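 Sucrose-fed male rats dosed orally 0.4 mmol/kg twice daily for 7 days, controls vehicle; livers taken under ether anesthesia, microsomes prepared. Cytochrome P-450 and b5 estimated by the Kinoshita–Horie procedure, per mg microsomal protein. Mean ± SD, n = 5; Student's t test.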

[4] = Drug metabolism in Ringer bicarbonate buffer assessed as hydrolysis at pH 7.4 measured after 60 mins; format: physicochemical; conditions: read-out: Drug metabolism
Procedure, shortened: (§2)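 Nonenzymatic hydrolysis: 0.1 mL of 0.05 M ethanolic stock added to 6.0 mL Ringer bicarbonate buffer, pH 7.4, 37 °C with shaking. Aliquots at 0–60 min extracted into isooctane–EtOH (95:5) with saturated NaCl; disappearance of parent tracked at 250 nm.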

Rattus norvegicus [5] = test: Modulation of cholesterol level in sucrose-fed Sprague-Dawley rat liver at 0.4 mmol/kg, po bid for 7 days (reference value: 1.81 to 2.17 mg/g); format: functional
Rattus norvegicus [6] = test: Antilipidemic activity in Triton WR-1339-induced hyperlipidemic Sprague-Dawley rat model assessed as plasma cholesterol level at 0.124 mmol/kg, po (reference value: 166 +/- 17.8 mg/dL)
Rattus norvegicus [7] = test: Antilipidemic activity in 48-hrs starved normal Sprague-Dawley rat model assessed as plasma cholesterol level at 0.124 mmol/kg, po (reference value: 88.7 +/- 6.9 mg/dL); format: functional
Rattus norvegicus [8] = test: Modulation of liver microsomal protein level in sucrose-fed Sprague-Dawley rat at 0.4 mmol/kg, po bid for 7 days measured per gm of tissue (reference value: 25.0 to 27.2 mg); format: functional
Rattus norvegicus [9] = test: Antilipidemic activity in sucrose-fed Sprague-Dawley rat assessed as serum cholesterol level at 0.4 mmol/kg, po bid for 7 days measured on day 0 (reference value: 69 +/- 9 mg/dL); format: functional
Rattus norvegicus [10] = test: Antilipidemic activity in sucrose-fed Sprague-Dawley rat assessed as serum triglyceride level at 0.4 mmol/kg, po bid for 7 days measured on day 0 (reference value: 157.1 +/- 77.8 mg/dL); format: functional
Rattus norvegicus [11] = test: Antilipidemic activity in sucrose-fed Sprague-Dawley rat assessed as serum triglyceride level at 0.4 mmol/kg, po bid for 7 days measured on day 7 (reference value: 115.6 +/- 19.4 mg/dL); format: functional
Rattus norvegicus [12] = test: Modulation of NADPH-cytochrome c reductase activity in sucrose-fed Sprague-Dawley rat liver microsomes assessed as cytochrome c reduction at 0.4 mmol/kg, po bid for 7 days (reference value: 202.5 +/- 27.9 nmol/mg/min); format: functional
Rattus norvegicus [13] = test: Antilipidemic activity in 48-hrs starved normal Sprague-Dawley rat model assessed as plasma triglyceride level at 0.124 mmol/kg, po (reference value: 20.8 +/- 5.5 mg/dL); format: functional
Rattus norvegicus [14] = test: Modulation of liver to body weight ratio in sucrose-fed Sprague-Dawley rat at 0.4 mmol/kg, po bid for 7 days (reference value: 3.88 to 4.06%); format: functional
Rattus norvegicus [15] = test: Antilipidemic activity in sucrose-fed Sprague-Dawley rat assessed as serum cholesterol level at 0.4 mmol/kg, po bid for 7 days measured on day 7 (reference value: 92 +/- 22 mg/dL); format: functional
Rattus norvegicus [16] = test: Modulation of liver weight in sucrose-fed Sprague-Dawley rat at 0.4 mmol/kg, po bid for 7 days (reference value: 11.30 to 13.16 gms); format: functional
Rattus norvegicus [17] = test: Antilipidemic activity in Triton WR-1339-induced hyperlipidemic Sprague-Dawley rat model assessed as plasma triglyceride level at 0.124 mmol/kg, po (reference value: 98.5 +/- 16.9 mg/dL)
[18] = Drug metabolism in Sprague-Dawley rat serum assessed as esterase-mediated hydrolysis measured after 5 mins; format: ADME, cell-free
Procedure, shortened: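 Pooled serum from ether-anesthetized male Sprague-Dawley rats (300–350 g; aortic blood with EDTA). 0.1 mL of 0.05 M ethanolic stock added to 6.0 mL serum, 37 °C with shaking; samples at 0, 5, 10, 30, 60 min extracted into isooctane–EtOH (95:5) with saturated NaCl; loss of parent read at 250 nm.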

Rattus norvegicus [19] = test: Modulation of cytochrome b5 activity in sucrose-fed Sprague-Dawley rat liver microsomes at 0.4 mmol/kg, po bid for 7 days measured per mg of protein (reference value: 0.185 to 0.213 nmol); format: functional; procedure, shortened: as §1
Rattus norvegicus [20] = test: Antilipidemic activity in normal Sprague-Dawley rat assessed at 0.4 mmol/kg, po bid for 7 days; format: functional, organism-based
Rattus norvegicus [21] = test: Modulation of ethylmorphine N-demethylase activity in sucrose-fed Sprague-Dawley rat liver microsomes assessed as formaldehyde formation using ethylmorphine as substrate at 0.4 mmol/kg, po bid for 7 days (reference value: 6.40 to 9.36 nmol/mg/min); format: functional
Rattus norvegicus [22] = test: Modulation of HMG-CoA reductase activity in sucrose-fed Sprague-Dawley rat liver assessed as mevalonic acid formation using DL-3-hydroxy-3-methylglutaryl-3-14C-CoA as substrate at 0.4 mmol/kg, po bid for 7 days (reference value: 8.27 +/- 1.18 nmol/mg/hr); format: functional
Rattus norvegicus [23] = test: Antilipidemic activity in Triton WR-1339-induced hyperlipidemic Sprague-Dawley rat model assessed as plasma triglyceride level at 0.124 mmol/kg, po (reference value: 156 +/- 184 mg/dL)
Rattus norvegicus [24] = test: Antilipidemic activity in Triton WR-1339-induced hyperlipidemic Sprague-Dawley rat model assessed as plasma cholesterol level at 0.124 mmol/kg, po (reference value: 183 +/- 101 mg/dL)
Rattus norvegicus [25] = test: Modulation of ethylmorphine N-demethylase activity in sucrose-fed Sprague-Dawley rat liver microsomes assessed as formaldehyde formation using ethylmorphine as substrate at 0.4 mmol/kg, po bid for 7 days (reference value: 9.36 +/- 0.50 nmol/mg/min); format: functional
Rattus norvegicus [26] = test: Modulation of liver to body weight ratio in normal Sprague-Dawley rat at 0.4 mmol/kg, po bid for 7 days (reference value: 4.21 to 4.59%); format: functional
Rattus norvegicus [27] = test: Modulation of cholesterol level in normal Sprague-Dawley rat liver at 0.4 mmol/kg, po bid for 7 days (reference value: 2.73 to 3.28 mg/g); format: functional
Rattus norvegicus [28] = test: Antilipidemic activity in normal Sprague-Dawley rat assessed as serum cholesterol level at 0.4 mmol/kg, po bid for 7 days (reference value: 59.1 to 81.6 mg/dL); format: functional
Procedure, shortened: (§3)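 Normal male Sprague-Dawley rats dosed orally twice daily, 0.4 mmol/kg […], for 7 days; controls received vehicle. Serum cholesterol and triglycerides measured at end of treatment; two separate experiments. Mean ± SD, n = 5; Student's t test vs control.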

Rattus norvegicus [29] = test: Modulation of HMG-CoA reductase activity in normal Sprague-Dawley rat liver assessed as mevalonic acid formation using DL-3-hydroxy-3-methylglutaryl-3-14C-CoA as substrate at 0.4 mmol/kg, po bid for 7 days (reference value: 49.1 +/- 6.7 nmol/mg/hr); format: functional
Rattus norvegicus [30] = test: Modulation of triglyceride level in sucrose-fed Sprague-Dawley rat liver at 0.4 mmol/kg, po bid for 7 days (reference value: 8.29 +/- 2.24 mg/g); format: functional
Rattus norvegicus [31] = test: Modulation of liver to body weight ratio in sucrose-fed Sprague-Dawley rat at 0.4 mmol/kg, po bid for 7 days (reference value: 4.06 +/- 0.25%); format: functional
Rattus norvegicus [32] = test: Modulation of cholesterol level in sucrose-fed Sprague-Dawley rat liver at 0.4 mmol/kg, po bid for 7 days (reference value: 2.17 +/- 0.26 mg/g); format: functional
Rattus norvegicus [33] = test: Modulation of triglyceride level in normal Sprague-Dawley rat liver at 0.4 mmol/kg, po bid for 7 days (reference value: 2.73 to 3.36 mg/g); format: functional
[34] = Drug metabolism in Sprague-Dawley rat serum assessed as esterase-mediated hydrolysis at 0.05 M measured after 5 mins; format: ADME, cell-free; conditions: read-out: Drug metabolism
Rattus norvegicus [35] = test: Modulation of liver weight in normal Sprague-Dawley rat at 0.4 mmol/kg, po bid for 7 days (reference value: 6.73 to 8.71 gms); format: functional
Rattus norvegicus [36] = test: Modulation of liver microsomal protein level in normal Sprague-Dawley rat at 0.4 mmol/kg, po bid for 7 days measured per gm of tissue (reference value: 25.4 to 29.0 mg); format: functional
Rattus norvegicus [37] = test: Antilipidemic activity in normal Sprague-Dawley rat assessed as serum triglyceride level at 0.4 mmol/kg, po bid for 7 days (reference value: 61.2 to 69.1 mg/dL); format: functional; procedure, shortened: as §3
Rattus norvegicus [38] = test: Modulation of liver microsomal protein level in sucrose-fed Sprague-Dawley rat at 0.4 mmol/kg, po bid for 7 days measured per gm of tissue (reference value: 25.0 +/- 2.5 mg); format: functional
Rattus norvegicus [39] = test: Antilipidemic activity in 48-hrs starved normal Sprague-Dawley rat model assessed as plasma triglyceride level at 0.124 mmol/kg, po (reference value: 20.9 +/- 11.3 mg/dL); format: functional
Rattus norvegicus [40] = test: Modulation of liver weight in sucrose-fed Sprague-Dawley rat at 0.4 mmol/kg, po bid for 7 days (reference value: 13.16 +/- 0.61 gms); format: functional
Rattus norvegicus [41] = test: Modulation of cytochrome b5 activity in sucrose-fed Sprague-Dawley rat liver microsomes at 0.4 mmol/kg, po bid for 7 days measured per mg of protein (reference value: 0.213 +/- 0.032 nmol); format: functional; procedure, shortened: as §1
Rattus norvegicus [42] = test: Antilipidemic activity in 48-hrs starved normal Sprague-Dawley rat model assessed as plasma cholesterol level at 0.124 mmol/kg, po (reference value: 90.1 +/- 8.8 mg/dL); format: functional
[43] = Drug metabolism in Ringer bicarbonate buffer assessed as hydrolysis at 0.05 M at pH 7.4 measured after 60 mins; format: physicochemical; procedure, shortened: as §2
Rattus norvegicus [44] = test: Modulation of cytochrome-P450 activity in sucrose-fed Sprague-Dawley rat liver microsomes at 0.4 mmol/kg, po bid for 7 days measured per mg of protein (reference value: 0.593 +/- 0.059 nmol); format: functional; procedure, shortened: as §1

Question: Which Activity (Rattus norvegicus [1]) does the source give for CCOC(=O)C(C)(C)Oc1ccc(Cl)cc1 [CLOFIBRATE] here?
Answer: Its Activity is 2.7 nmol/mg/h.

Question: What about the Activity (Rattus norvegicus [2]) of the same compound?
Answer: The Activity was 3.05 mg/g.

Question: And the Activity (Rattus norvegicus [3])?
Answer: Its Activity is 0.806 nmol.

Question: And the degraded at 1 h [4]?
Answer: Its degraded at 1 h is < 20%.

Question: And the Activity (Rattus norvegicus [5])?
Answer: The Activity was 1.76 mg/g.

Question: What about the Activity (Rattus norvegicus [6]) of the same compound?
Answer: The Activity was 93.2 mg/dL.

Question: What about the Activity (Rattus norvegicus [7]) of the same compound?
Answer: The Activity was 87 mg/dL.

Question: What about the Activity (Rattus norvegicus [8]) of the same compound?
Answer: Its Activity is 29.2 mg.

Question: What about the Activity (Rattus norvegicus [9]) of the same compound?
Answer: The Activity was 74 mg/dL.

Question: What about the Activity (Rattus norvegicus [10]) of the same compound?
Answer: Its Activity is 153 mg/dL.

Question: What about the Activity (Rattus norvegicus [11]) of the same compound?
Answer: Its Activity is 50.2 mg/dL.

Question: And the Activity (Rattus norvegicus [12])?
Answer: Its Activity is 308.3 nmol/mg/min.

Question: And the Activity (Rattus norvegicus [13])?
Answer: Its Activity is 24.1 mg/dL.

Question: And the Activity (Rattus norvegicus [14])?
Answer: The Activity was 5.01%.

Question: What about the Activity (Rattus norvegicus [15]) of the same compound?
Answer: Its Activity is 36 mg/dL.

Question: What about the Activity (Rattus norvegicus [16]) of the same compound?
Answer: Its Activity is 14.32 g.

Question: And the Activity (Rattus norvegicus [17])?
Answer: Its Activity is 22.3 mg/dL.

Question: And the metabolised at 5 min [18]?
Answer: The metabolised at 5 min was > 90%.

Question: And the Activity (Rattus norvegicus [19])?
Answer: The Activity was 0.169 nmol.

Question: And the Activity (Rattus norvegicus [20])?
Answer: The Activity was “Active”.

Question: And the Activity (Rattus norvegicus [21])?
Answer: Its Activity is 7.91 nmol/mg/min.

Question: What does the source list for O=C1OCCC12Cc1cc(Cl)ccc1O2 (stereo not drawn)?
Answer: Activity (Rattus norvegicus [22]): 7.1 nmol/mg/h; Activity (Rattus norvegicus [23]): 20.6 mg/dL; Activity (Rattus norvegicus [24]): 131 mg/dL; Activity (Rattus norvegicus [25]): 9.8 nmol/mg/min; Activity (Rattus norvegicus [26]): 4.5%; Activity (Rattus norvegicus [27]): 3.18 mg/g; Activity (Rattus norvegicus [28]): 58.6 mg/dL; Activity (Rattus norvegicus [29]): 45 nmol/mg/h; Activity (Rattus norvegicus [30]): 10.02 mg/g; Activity (Rattus norvegicus [31]): 4.18%; Activity (Rattus norvegicus [9]): 67 mg/dL; Activity (Rattus norvegicus [32]): 2.32 mg/g; Activity (Rattus norvegicus [33]): 3.17 mg/g; metabolised at 5 min [34]: > 90%; Activity (Rattus norvegicus [35]): 7.87 g; Activity (Rattus norvegicus [10]): 142 mg/dL; Activity (Rattus norvegicus [11]): 121.5 mg/dL; Activity (Rattus norvegicus [15]): 103 mg/dL; Activity (Rattus norvegicus [36]): 27.3 mg; Activity (Rattus norvegicus [37]): 66.5 mg/dL; Activity (Rattus norvegicus [38]): 27.8 mg; Activity (Rattus norvegicus [39]): 18.5 mg/dL; Activity (Rattus norvegicus [40]): 13.16 g; Activity (Rattus norvegicus [41]): 0.173 nmol; Activity (Rattus norvegicus [42]): 91.8 mg/dL; degraded at 1 h [43]: < 20%; Activity (Rattus norvegicus [44]): 0.55 nmol
